# Assay outcomes from PubChem BioAssay.
# Compounds with a hit are over-represented: about 1.7% of the library has one in this group of screens.
# Rpn11 inh: blocks the human proteasome subunit Rpn11; human 26S proteasome, Ub4-pepOG fluorescence polarization; 20S core pre-blocked with epoxomicin; 360,000 tested, 0.59% active; O00487; inhibition, % at 20 µM;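 active = inhibition at 20 µM, scaled to each plate's controls, above about 33%, limit read from the data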
# CSN deneddyl inh: CSN deneddylation inhibition. Purified CSN, SCF-Nedd8-OG deneddylation, fluorescence polarization. inhibition, % at 12.5 µM. 360,000 tested, 0.38% active. AID 651999;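 active = pattern-corrected inhibition above about 35%, with an unprinted fluorescence ratio check between 0.5 and 1.5, limit read from the data, passing the limit was not always enough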;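 note: 0% = enzyme with substrate and 100% = substrate without enzyme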
#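 assay system = purified human Csn5 enzyme expressed in HEK293T cells | amount = 0.24 nM enzyme | buffer or medium = Tris/NaCl/DTT buffer, pH 7.5 | reagent = 10 nM SCFSkp2-Nedd8OG | compound = one concentration, 12.5 µM, 0.25% DMSO | times = 90 min reaction at room temperature | signal = FP | read-out basis = % inhibition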
# TPT1 inh: blocks Candida albicans tRNA 2'-phosphotransferase. recombinant caTPT1, FP RNA substrate dephosphorylation. 300,000 tested, 0.81% active. inhibition, % at 5 µM;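 active = inhibition above the mean of all tested compounds plus 3 SD, set per screening campaign, cut at about 24% in these data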;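 note: plate controls were DMSO alone for no effect and ferristatin control at 100 nM for full effect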
# IDE act: activators of human insulin-degrading enzyme in cells; P14735; 340,000 tested, 0.073% active; activation, % at 5.96 µM; HEK cells, FAbeta-B cleavage, fluorescence polarization; 0% vehicle, 100% cell-free pure enzyme wells; AID 493087;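 active = activation above the mean of all tested compounds plus 3 SD, set per screening campaign, cut at about 17% in these data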
# IDE cell inh: inhibitors of human insulin-degrading enzyme in cells; 320,000 tested, 0.41% active; HEK cells, FAbetaB cleavage, fluorescence polarization; AID 434962; inhibition, % at 5.59 µM; P14735;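 active = percent inhibition above the average of all tested compounds plus 3 SD, set per screening campaign, cut at about 16% in these data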;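 note: IDE supplied by intact live HEK cells; FP after avidin binding of uncleaved biotin substrate so inhibition keeps polarization high; 0% = DMSO wells and 100% = 60 µM reference IDE inhibitor Ii1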
# HNF4A DNA FP: change in binding of human HNF4 alpha to DNA; HNF4a-FITC DNA binding, fluorescence polarization, 1 h; AID 1224865; activity change, % at 10 µM; 360,000 tested, 0.3% active; in the data active = activity change above about 30%, passing the limit was not always enough
# caTPT1 confirm: TPT1 (C. albicans) inhibition, confirmation; shares compounds with TPT1 inh; recombinant caTPT1, fluorescence polarization, RNase T1 coupled; inhibition, % at 5 µM; 2,400 tested, 74% active;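 active = inhibition above the primary screen limit, the mean inhibition of all tested compounds plus 3 SD, cut at about 25% in these data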
# RNase T1 inh: blocks Aspergillus oryzae RNase T1, a TPT1 counter-screen. shares compounds with TPT1 inh. RNase T1 cleavage, fluorescence polarization, 1536-well. inhibition, % at 5 µM. 2,400 tested, 83% active;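 active = inhibition above the solvent-only control well mean plus 3 SD, limit set per screening run, cut at about 23% in these data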;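 note: plate controls were DMSO wells with enzyme for no effect and wells without RNase T1 for full effect; inhibitors block cleavage so intact labeled substrate keeps polarization high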
# IDE inh confirm: confirmation of human insulin-degrading enzyme inhibitors in cells | shares compounds with IDE cell inh | inhibition, % at 5.59 µM | AID 435028 | HEK cells, FAbetaB cleavage, fluorescence polarization | 1,200 tested, 51% active;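 active = mean inhibition across triplicate wells above the cutoff set by the earlier primary insulin-degrading enzyme screen, cut at about 16% in these data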;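 note: 0% = DMSO wells and 100% = 60 µM reference IDE inhibitor Ii1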
# HEK293 tox: kills HEK cells in IDE inhibitor counter-screen. shares compounds with IDE cell inh. HEK293 cytotoxicity, ATP luminescence. inhibition, % at 5.59 µM. 1,200 tested, 28% active. AID 449730; in the data active = inhibition above about 22%;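 note: 0% = vehicle wells and 100% = reference cytotoxic drug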
# Rpn11 inh conf: confirmation of human proteasome Rpn11 inhibitors. 1,900 tested, 29% active. purified human 26S proteasome, Ub4-pepOG fluorescence polarization; proteasome pretreated with epoxomicin. shares compounds with Rpn11 inh. AID 602318. inhibition, % at 20 µM
# MMP-2 counter-1: blocks human MMP-2, flagging nonselective RPN11 hits | shares compounds with Rpn11 inh | recombinant MMP-2, FRET peptide cleavage fluorescence | inhibition, % at 20 µM | 1,900 tested, 4% active;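 note: human MMP-2 activated beforehand with APMA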
# Thrombin inh: thrombin (bovine) inhibition counter-screen; 1,900 tested, 13% active; AID 602333; bovine thrombin cleavage of Ub4-pepOG, fluorescence polarization; inhibition, % at 20 µM; shares compounds with Rpn11 inh;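 active = mean inhibition at least 40% at 20 µM, or signal 3 deviations below plate average, so some actives read negative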;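 note: plate controls were thrombin with DMSO for no effect and buffer wells lacking thrombin for full effect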
# Target sequence (P00735 whole entry, looked up): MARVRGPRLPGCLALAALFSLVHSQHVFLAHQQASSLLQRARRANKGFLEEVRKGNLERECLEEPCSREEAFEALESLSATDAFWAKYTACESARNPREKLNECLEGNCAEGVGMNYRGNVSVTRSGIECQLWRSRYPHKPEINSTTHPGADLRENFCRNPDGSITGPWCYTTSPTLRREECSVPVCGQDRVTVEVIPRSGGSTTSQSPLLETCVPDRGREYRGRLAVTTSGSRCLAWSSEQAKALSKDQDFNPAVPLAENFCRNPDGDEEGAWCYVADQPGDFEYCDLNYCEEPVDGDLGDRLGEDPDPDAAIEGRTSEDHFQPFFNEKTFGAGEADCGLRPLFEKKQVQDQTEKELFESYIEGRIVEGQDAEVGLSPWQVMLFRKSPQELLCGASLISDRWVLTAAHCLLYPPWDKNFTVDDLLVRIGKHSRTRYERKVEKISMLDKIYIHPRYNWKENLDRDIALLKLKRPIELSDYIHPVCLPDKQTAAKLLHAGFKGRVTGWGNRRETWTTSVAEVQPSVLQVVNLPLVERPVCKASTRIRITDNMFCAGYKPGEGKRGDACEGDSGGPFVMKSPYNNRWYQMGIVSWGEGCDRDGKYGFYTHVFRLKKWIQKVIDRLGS
# CSN5 deneddyl: Csn5 (human) deneddylation inhibition, single-concentration validation | shares compounds with CSN deneddyl inh | Csn5 deneddylation of SCF-Nedd8OG, fluorescence polarization, 90 min | inhibition, % at 16.6 µM | 540 tested, 62% active; in the data active = inhibition above about 50%;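 note: 0% = DMSO with enzyme and 100% = no enzyme wells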
# MMP-2 counter-2: blocks human MMP-2 in a CSN deneddylation counter-screen; shares compounds with CSN deneddyl inh; recombinant MMP-2, FRET substrate fluorescence, 60 min; inhibition, % at 16.6 µM; 540 tested, 33% active;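 active = corrected plate-normalized z-score of 5 or more, or -5 or less, or inhibition of 15% or more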;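 note: plate controls were DMSO wells with enzyme for no effect and buffer wells lacking MMP-2 for full effect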
# Thrombin cntr: thrombin (bovine) inhibition, counter-screen for CSN hits. 540 tested, 49% active. AID 720656. inhibition, % at 16.6 µM. bovine thrombin cleavage of Ub4-pepOG, fluorescence polarization. shares compounds with CSN deneddyl inh;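 active = inhibition at or above a set limit, with a fluorescence interference ratio between 0.5 and a set maximum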
# * = called active by the depositor; x = not tested or not shown. Cut-off read from the data, not from the text of the source, unless noted: active = inhibition above about 40%; inactive = the rest.
SMILES,Rpn11 inh,CSN deneddyl inh,TPT1 inh,IDE act,IDE cell inh,HNF4A DNA FP,caTPT1 confirm,RNase T1 inh,IDE inh confirm,HEK293 tox,CSN5 deneddyl,MMP-2 counter-2,Thrombin cntr,others
Cc1ccc2nc(/C(C#N)=C\c3ccc([N+](=O)[O-])o3)[nH]c2c1,48*,52*,55*,-5,11,103,47*,59*,x,x,30,18*,44*,Rpn11 inh conf=12;MMP-2 counter-1=-18;Thrombin inh=19
Nc1ccc(/C=C/C(=O)c2cccs2)cc1,x,40*,78*,-27,11,19,96*,99*,x,x,72*,-16,32*,
COc1ccccc1-c1cn(CC[C@@H]2CC[C@H](NC(=O)C3CCC3)[C@@H](CO)O2)nn1,x,0,x,x,x,0,x,x,x,x,x,x,x,
Nn1cnc2c(ncn2C2OC(CO)C(O)C2O)c1=O (stereo not given),2,-2,x,x,x,-6,x,x,x,x,x,x,x,
COc1ccc(/C=C2\SC(=S)N(CC3CCCO3)C2=O)cc1 (stereo not given),-3,4,0,2,-2,-1,x,x,x,x,x,x,x,
CCOC(=O)/C(=C/C1=CC(=C/N(C)C)/C(=O)O1)C(C)=O,x,93*,124*,-13,16*,66*,140*,138*,23*,4,121*,-23,82*,
O=C(NN1C(=O)/C(=C/c2ccc(O)c(O)c2)SC1=S)c1ccccc1,x,50*,31*,-43,43*,33,44*,57*,87*,17,63*,20*,33*,
CCN1C(=O)/C(=C\C=C2/C=CC=CN2CC)SC1=S,x,53*,27*,-9,4,136*,36*,55*,x,x,61*,23*,63*,
Cc1nc(-c2cccnc2)sc1C(=O)Nc1ccc(C(F)(F)F)cc1,1,1,-1,-5,-2,0,x,x,x,x,x,x,x,
O=[N+]([O-])c1ccc(N/N=C/c2cccc(O)c2)cc1,46*,12,45*,-4,-2,14,55*,66*,x,x,x,x,x,Rpn11 inh conf=19;MMP-2 counter-1=25;Thrombin inh=11
COc1ccccc1CN(Cc1cc2cc(C)ccc2[nH]c1=O)Cc1nnnn1Cc1ccco1,26,23,14,5,9,13,x,x,x,x,x,x,x,
Cc1cccc(OCCn2ccnc2)c1,-3,-7,-1,2,-7,-3,x,x,x,x,x,x,x,
